The source made the active and inactive calls. The rule behind the calls is not given here.
Assays:
[1] = target: T1, Free fatty acid receptor 1 (Homo sapiens, UniProt O14842); assay: Agonist activity at human FFA1 expressed in CHO cells assessed as induction of receptor activation by measuring Ca2+influx at 100 nM incubated for by FLIPR method; format: functional, cell-based
Outline: (§1)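 CHO cells stably expressing human FFA1 (NM_005303), seeded 15 K cells/well, grown 16 h at 37 °C in 5% CO2. Compounds added and Ca2+ flux read on FLIPR Tetra. Activity expressed as (A−B)/(C−B)×100, with C from 10 µM γ-linolenic acid and B from vehicle. Single-concentration data are means of three independent experiments; EC50 values are means of three determinations.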

[2] = target: T1, Free fatty acid receptor 1; assay: Agonist activity at human FFA1 expressed in CHO cells assessed as induction of receptor activation by measuring Ca2+influx at 300 nM incubated for by FLIPR method; format: functional, cell-based
Outline: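 CHO cells stably expressing human FFA1, seeded 15 K cells/well and grown 16 h at 37 °C. Response normalised as (A−B)/(C−B)×100 between vehicle (B) and 10 µM γ-linolenic acid (C).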

[3] = Lipophilicity, logD of the compound at pH 7.4 by shake flask method; format: physicochemical; details: buffer
Outline: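 Shake-flask method with 1-octanol and buffer at pH 7.4, shaken at 700 rpm for 24 h, then left 1 h to separate. Octanol phase diluted ×10; both phases analysed by HPLC at 254 nm in duplicate. logD taken as the octanol/buffer peak-area ratio, corrected using two calibration points per compound per solvent. Three independent experiments.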

[4] = target: T1, Free fatty acid receptor 1; assay: Agonist activity at human FFA1 expressed in CHO cells assessed as induction of receptor activation by measuring Ca2+influx incubated for by FLIPR method; format: functional, cell-based; outline: as §1
Mus musculus [5] = assay: Hypoglycemic activity in normal ICR mouse assessed as reduction in blood glucose level at 20 to 80 mg/kg, po by OGTT method; format: functional, organism-based
Outline: (§2)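 Male ICR mice, 10 weeks old, fasted 12 h and randomised into groups (n = 6). Single oral dose in 0.5% carboxymethyl cellulose (10 mL/kg) at 20, 50 or 80 mg/kg. Oral glucose load (3 g/kg, 30% solution) given 30 min later. Tail blood sampled at −30, 0, 15, 30, 45, 60 and 120 min; mean ± SEM, two-tailed Student's t-test against vehicle.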

Mus musculus [6] = assay: Hypoglycemic activity in STZ-induced type-2 diabetic C57BL/6 mouse assessed as reduction in blood glucose level at 50 mg/kg, po by OGTT method; format: functional, organism-based
Outline: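 Male C57BL/6 mice fed 45%-fat diet for 4 weeks, given STZ ip at 80 mg/kg, then fed high-fat diet for 4 more weeks. Mice with fasting glucose ≥11.1 mmol/L were used. After a 12 h fast (n = 6/group, with a normal-mouse control group), 50 mg/kg was given orally in 0.5% CMC, then 2 g/kg glucose orally 30 min later. Glucose read by test strip from −30 to 120 min; Student's t-test.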

Mus musculus [7] = assay: Hypoglycemic activity in normal ICR mouse assessed as reduction in blood glucose level at 20 mg/kg, po by OGTT method; format: functional, organism-based; outline: as §2

T1 sequence (O14842 whole entry): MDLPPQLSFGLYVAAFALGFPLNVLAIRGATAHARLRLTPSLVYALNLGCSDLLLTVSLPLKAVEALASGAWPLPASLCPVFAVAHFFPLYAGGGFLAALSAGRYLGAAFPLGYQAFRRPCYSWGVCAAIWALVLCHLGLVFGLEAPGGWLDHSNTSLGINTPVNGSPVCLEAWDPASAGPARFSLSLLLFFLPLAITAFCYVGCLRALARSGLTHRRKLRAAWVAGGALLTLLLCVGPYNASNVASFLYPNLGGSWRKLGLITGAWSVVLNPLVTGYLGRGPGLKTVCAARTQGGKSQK

Row | Structure (SMILES) | Activity [1] | Activity [2] | other results
1 | O=C(O)COc1ccc(NC(=O)COc2cccc(C(F)(F)F)c2)cc1F | 11.3% | – | –
2 | O=C(O)COc1ccc(NC(=O)Cc2ccccc2)cc1F | 19.9% | 39.6% | –
3 | O=C(O)COc1ccc(NC(=O)C(=O)Nc2ccccc2)cc1F | 9.78% | 26.5% | –
4 | COc1ccc(OCC(=O)Nc2ccc(OCC(=O)O)c(F)c2)cc1 | 5.73% | – | –
5 | O=C(O)COc1ccc(NC(=O)c2ccccc2)cc1F | 3.56% | 12.8% | –
6 | O=C(O)COc1ccc(NC(=O)COc2ccccc2)cc1F | 29.8% | 58.7% | logD [3]: -1.25
7 | CC(C)(Oc1ccccc1)C(=O)Nc1ccc(OCC(=O)O)c(F)c1 | 3.56% | – | –
8 | CC(Oc1cccc(C(C)(C)C)c1)C(=O)Nc1ccc(OCC(=O)O)c(F)c1 (stereo unspecified) | 32.8% | – | logD [3]: 0.63; EC50 [4]: 140 nM
9 | Cc1ccc(OC(C)C(=O)Nc2ccc(OCC(=O)O)c(F)c2)cc1C (stereo unspecified) | 36.8% | – | logD [3]: 0.33; EC50 [4]: 133 nM
10 | Cc1cc(C)cc(OC(C)C(=O)Nc2ccc(OCC(=O)O)c(F)c2)c1 (stereo unspecified) | 25.7% | – | –
11 | Cc1ccc(OCC(=O)Nc2ccc(OCC(=O)O)c(F)c2)cc1 | 31.2% | – | EC50 [4]: 148 nM
12 | CC(Oc1cccc(C(F)(F)F)c1)C(=O)Nc1ccc(OCC(=O)O)c(F)c1 (stereo unspecified) | 12.7% | – | –
13 | CCc1ccc(OCC(=O)Nc2ccc(OCC(=O)O)c(F)c2)cc1 | 14.6% | – | –
14 | O=C(O)COc1ccc(NC(=O)C(=O)Nc2cccc(Cl)c2)cc1F | 13.3% | 33.7% | –
15 | CC(C)(C)c1ccc(OCC(=O)Nc2ccc(OCC(=O)O)c(F)c2)cc1 | 7.65% | – | –
16 | O=C(O)COc1ccc(NC(=O)C(=O)Nc2ccccc2Cl)cc1F | 10.2% | 27.9% | –
17 | CCOc1ccccc1OC(C)C(=O)Nc1ccc(OCC(=O)O)c(F)c1 (stereo unspecified) | 8.79% | – | –
18 | CC(C)c1cccc(OCC(=O)Nc2ccc(OCC(=O)O)c(F)c2)c1 | 43.3% | – | logD [3]: 0.15; EC50 [4]: 116 nM
19 | CC(C)(C)c1cccc(OCC(=O)Nc2ccc(OCC(=O)O)c(F)c2)c1 | 40.2% | – | logD [3]: 0.35; EC50 [4]: 122 nM

Row | Structure (SMILES) | Activity [1] | Activity [2] | other results
20 | Cc1ccc(C(C)C)cc1OC(C)C(=O)Nc1ccc(OCC(=O)O)c(F)c1 (stereo unspecified) | 19.4% | – | –
21 | Cc1cccc(NC(=O)C(=O)Nc2ccc(OCC(=O)O)c(F)c2)c1 | 17.6% | 36.3% | –
22 | O=C(O)COc1ccc(NC(=O)COc2ccc(OC(F)(F)F)cc2)cc1F | 6.45% | – | –
23 | Cc1cccc(OCC(=O)Nc2ccc(OCC(=O)O)c(F)c2)c1 | 45.4% | – | logD [3]: -0.99; inhibition (Mus musculus [5]): Dose-dependent effect; EC50 [4]: 108 nM; inhibition (Mus musculus [6]): Active
24 | CC(C)c1ccc(OCC(=O)Nc2ccc(OCC(=O)O)c(F)c2)cc1 | 11.8% | – | –
25 | Cc1cc(OCCCS(C)(=O)=O)cc(C)c1-c1cccc(COc2ccc(OCC(=O)O)c(F)c2)c1 | 54.9% | 67.3% | logD [3]: 2.31
26 | O=C(O)COc1ccc(NC(=O)Nc2ccccc2)cc1F | 8.47% | 23.7% | –
27 | COc1cccc(OCC(=O)Nc2ccc(OCC(=O)O)c(F)c2)c1 | 31.7% | – | EC50 [4]: 148 nM
28 | COc1ccccc1NC(=O)C(=O)Nc1ccc(OCC(=O)O)c(F)c1 | 6.78% | 19.9% | –
29 | O=C(O)COc1ccc(NC(=O)C2(C(=O)Nc3ccccc3)CC2)cc1F | 13.6% | 34.2% | –
30 | CC(Oc1ccccc1)C(=O)Nc1ccc(OCC(=O)O)c(F)c1 (stereo unspecified) | 35.7% | – | logD [3]: -0.18; EC50 [4]: 135 nM
31 | Cc1ccc(C)c(OC(C)C(=O)Nc2ccc(OCC(=O)O)c(F)c2)c1 (stereo unspecified) | 18.6% | – | –
32 | CCOc1ccc(OC(C)C(=O)Nc2ccc(OCC(=O)O)c(F)c2)cc1 (stereo unspecified) | 3.56% | – | –
33 | Cc1ccc(NC(=O)C(=O)Nc2ccc(OCC(=O)O)c(F)c2)cc1 | 11.3% | 29.9% | –
34 | CC(Oc1ccccc1F)C(=O)Nc1ccc(OCC(=O)O)c(F)c1 (stereo unspecified) | 35.1% | – | logD [3]: 0.07; EC50 [4]: 136 nM
35 | Cc1cc(OCCCS(C)(=O)=O)cc(C)c1-c1cccc(COc2ccc3c(c2)OC[C@H]3CC(=O)O)c1 | – | – | logD [3]: 2.43; inhibition (Mus musculus [7]): Active
36 | Cc1ccccc1OCC(=O)Nc1ccc(OCC(=O)O)c(F)c1 | 20.8% | – | –
37 | Cc1ccc(C(C)C)cc1OCC(=O)Nc1ccc(OCC(=O)O)c(F)c1 | 14.6% | – | logD [3]: 0.47
